Source: PubChem
M1 antagonist: blocks the rat M1 muscarinic receptor response to acetylcholine; CHO-M1 cells, Fluo-4 calcium, ACh EC80 antagonist mode; active compounds read low; B-score at 10 µM; 64,000 tested, 3.4% active;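 active = calcium fluorescence response, raw or row-and-column corrected B-score, differing from the plate sample mean either way at a set confidence level, mostly lower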
JNK3 inh: blocks human JNK3 kinase activity. P53779. purified JNK3 kinase activity, HTS. inhibition, % at 8 µM. 60,000 tested, 0.61% active; in the data active = inhibition above about 17%
Target sequence (P53779 whole entry, looked up): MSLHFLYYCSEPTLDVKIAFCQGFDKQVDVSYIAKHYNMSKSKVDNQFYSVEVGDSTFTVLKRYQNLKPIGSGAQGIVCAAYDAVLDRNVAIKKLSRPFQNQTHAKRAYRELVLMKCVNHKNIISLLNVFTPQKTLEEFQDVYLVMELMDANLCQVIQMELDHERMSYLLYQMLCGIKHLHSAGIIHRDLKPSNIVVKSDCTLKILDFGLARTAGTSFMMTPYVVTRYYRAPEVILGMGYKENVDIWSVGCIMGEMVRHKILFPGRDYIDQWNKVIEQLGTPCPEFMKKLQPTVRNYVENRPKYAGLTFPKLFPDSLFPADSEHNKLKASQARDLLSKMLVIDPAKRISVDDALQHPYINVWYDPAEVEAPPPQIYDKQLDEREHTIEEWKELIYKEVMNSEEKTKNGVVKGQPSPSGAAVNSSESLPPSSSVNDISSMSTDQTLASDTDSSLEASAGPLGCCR
BAP1 block: human BAP1 deubiquitinase inhibition; recombinant BAP1, Ub-AMC hydrolysis fluorescence kinetic; active compounds read low; calls only at 20 µM; 72,000 tested, 0.48% active;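 active = activity remaining at or below 50% of control, provided the compound also passes the data quality filters; inactive = the rest, including low values that fail the filters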
HER2 expr 66K: lowers expression of human Her2 kinase; P04626; AID 645; SKBR-3 HER2 protein level, AlphaScreen, 18-24 h; active compounds read low; HER2 level % of control, % at 10 µM; 65,000 tested, 0.69% active;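 active = HER2 level under 5% of the carrier-only control; inconclusive = no clear call, values can overlap the other calls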;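 also: lower value means stronger loss of Her2 protein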
M1 ag: activates the M1 muscarinic receptor; CHO-M1 cells, Fluo-4 calcium fluorescence, agonist mode; active compounds read high; 64,000 tested, 3% active; B-score at 10 µM;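 active = fluorescence rise, raw or as B-score row- and column-corrected plate score, outside the 99.7% band of its plate's samples, either direction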
HEK293 NFkB inh: lowers PMA/ionomycin-induced NF-kB signal in HEK293 cells; 62,000 tested, 0.21% active; HEK-293 NF-kB luciferase reporter, luminescence; AID 465; inhibition, % at 3 µM;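 active = inhibition above the mean of all tested compounds plus 3 SD, cut at about 40% in these data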
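Timing: 1 h pretreatment, 16 h stimulation, 37 °C; system: HEK-293 cells with stable firefly luciferase reporter driven by four HIV NF-kB elements; doses: 3 µM once, 0.30% DMSO; measured by: luciferase luminescence; control set: DMSO and 10 µM reference inhibitor; repeats: single test; reagent: PMA plus ionomycin mix as NF-kB-activating stimulus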
BAP1 inh confirm: BAP1 (human) enzyme inhibition, confirmed; shares compounds with BAP1 block; purified BAP1, Ub-ethyl ester hydrolysis, HPLC; active compounds read low; % of control activity, % at 20 µM; 310 tested, 8% active;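 active = percent of control activity at or below 60%; inconclusive = HPLC trace unusable from injection failure or solvent front hiding peaks; inactive = the rest, plus ubiquitin peak ratio over a set limit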
M1 ag confirm: rat M1 muscarinic agonism, confirmation; fluorescence change (max-min) at 10 µM; shares compounds with M1 ag; AID 1488; CHO-M1 cells, Fluo-4 calcium fluorescence, agonist mode; actives lie on both sides; 1,700 tested, 19% active;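 active = fluorescence change differs from the solvent-only DMSO control mean at a set confidence level in both duplicate runs; inconclusive = differs from solvent-only control mean in just one of two runs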;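 also: an EC20 dose of acetylcholine follows compound addition during the same imaging run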
M4 agonist ctr: activates rat M4 receptor in counter-screen for M1 agonists; shares compounds with M1 ag; CHO M4/Gqi5 cells, Fluo-4 calcium fluorescence, agonist mode; actives lie on both sides; fluorescence change (max-min) at 10 µM; 1,700 tested, 9% active;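 active = fluorescence change differing from the plate's solvent-only control wells at 99.7% confidence in both duplicates, whether higher or lower; inconclusive = differs from solvent controls in only one of two duplicates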
M1 antag conf: confirmation of rat M1 muscarinic receptor antagonists | shares compounds with M1 antagonist | CHO-M1 cells, Fluo-4 calcium, ACh EC80 antagonism; active compounds read low | calcium response (max-min fluorescence) at 10 µM | 1,700 tested, 43% active | AID 677;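 active = calcium response below the same-plate mean of wells given acetylcholine alone at its 80%-effect dose, minus 3 SD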
mGluR4 antag: selectivity test for M1 antagonists: human mGluR4 receptor. shares compounds with M1 antagonist. CHO-mGluR4 calcium flux, Fluo-4 fluorescence, glutamate EC80; active compounds read low. fluorescence response (max-min) at 10 µM. 1,700 tested, 0.9% active. AID 678;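 active = fluorescence response below the plate's average for near-maximal glutamate wells, less 3 SD of those wells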;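 also: raw unnormalized fluorescence span taken in the window right after glutamate addition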
Of the large screens only hits and unclear results are named; the others gave an inactive call (follow-up assays come after a bar, where shown). This is a sample that favours compounds with a hit; in the whole collection about 6.6% have one here.

CCNCC1(c2ccc(OC)c(OC)c2)CCCC1	M1 antagonist -15, M1 ag 47 | M1 ag confirm inactive | M4 agonist ctr inactive
Cc1cc2c(C(F)(F)F)cc(=O)oc2c2c1NCCC2	M1 ag 205 | M1 ag confirm 1315 | M4 agonist ctr 1119
Cn1c2ccccc2c2c(C(=O)N3CCC4(CC3)OCCO4)cn(C3CCCC3)c(=O)c21	M1 ag 14 (not shown: JNK3 inh, BAP1 block) | M1 ag confirm inactive | M4 agonist ctr inactive
CCCS(=O)(=O)N1CCCC(C(=O)N2CCC3(CC2)OCCO3)C1 (stereo unspecified)	M1 ag 2 | M1 ag confirm inactive | M4 agonist ctr inactive
O=C(COc1ccccc1)N1CCN(C2CCCC2)CC1	HER2 expr 66K -4.8
O=[N+]([O-])c1cccc(CN2CCN(Cc3cccc(Br)c3)CC2)c1	none (no result: M1 antagonist, JNK3 inh, HER2 expr 66K, M1 ag, HEK293 NFkB inh)
Cn1ncnc2c(=O)n(C)c(=O)nc1-2	JNK3 inh 60, HER2 expr 66K 1.0, HEK293 NFkB inh 99
CCN(CC)CCCN=Cc1c(O)n(-c2ccccc2F)c(=O)[nH]c1=O	M1 antagonist -2.3 | M1 antag conf inactive | mGluR4 antag inactive
O=C(c1ccccc1)c1cc(Br)ccc1NC(=O)c1cc(Cl)ccc1[N+](=O)[O-]	none (no result: M1 antagonist, JNK3 inh, HER2 expr 66K, M1 ag, HEK293 NFkB inh)
O=C(c1cc(Br)ccc1Cl)N1CCC2(CC1)OCCO2	none
COc1cc(CN2CCN(C(=O)COc3ccccc3)CC2)cc(OC)c1OC	none
CCOP(=S)(OCC)c1ccc(N(C)C)cc1	M1 ag 3 (no result: JNK3 inh)
O=C(c1cc(-c2ccccc2)nc2ccccc12)N1CCC2(CC1)OCCO2	M1 ag 4.3 (no result: JNK3 inh) | M1 ag confirm inactive | M4 agonist ctr inactive
CC(=NCCCN1CCOCC1)c1c(O)[nH]c(=O)[nH]c1=O	M1 ag 1.5 | M1 ag confirm inconclusive | M4 agonist ctr inactive
COc1cc(C(=O)Nc2ccc([N+](=O)[O-])cc2C(=O)c2ccccc2)cc(OC)c1OC	none (no result: M1 antagonist, JNK3 inh, HER2 expr 66K, M1 ag, HEK293 NFkB inh)
Cc1c2ccncc2c(C)c2c1[nH]c1ccccc12	M1 ag 35 (no result: HEK293 NFkB inh)
N=Cc1c(O)n(-c2cccc(Cl)c2)c(=O)[nH]c1=O	M1 ag 2.5
Cc1ncc(CCl)c(CO)c1O	none (no result: M1 antagonist, JNK3 inh, HER2 expr 66K, M1 ag, HEK293 NFkB inh)
Cc1cc(OC(=O)CCNC(=O)OC(C)(C)C)c2c3c(c(=O)oc2c1)CCC3	M1 ag 7.1
O=c1[nH]c(=O)n(CCC2=CCCCC2)c(O)c1C=NCCN1CCNCC1	none
Cc1ccc(-n2c(C(F)(F)F)nc3ccccc3c2=O)cc1	none (no result: M1 antagonist, JNK3 inh, HER2 expr 66K, M1 ag, HEK293 NFkB inh)
C=CCn1c(O)c(C=Nc2ccc(N(CC)CC)cc2)c(=O)[nH]c1=O	M1 ag 17 (no result: HEK293 NFkB inh) | M1 ag confirm inactive | M4 agonist ctr inactive
Cn1nc(-c2ccc(OCC(=O)N3CCN(Cc4ccccc4)CC3)cc2)c2ccccc2c1=O	M1 antagonist -2, M1 ag 5.4 | M1 ag confirm inconclusive | M4 agonist ctr inactive
O=C1C2CCN(CC2)[C@@H]1Cc1ccc2ccccc2c1O	M1 antagonist -4.6 (no result: HEK293 NFkB inh) | M1 antag conf 92 | mGluR4 antag inactive
Nc1c(C(=O)NCCN2CCOCC2)c2nc3ccccc3nc2n1Cc1ccco1	M1 ag 6.7
CCOC(=O)C1(c2ccccc2)CCN(Cc2cccc(C(=O)O)c2)CC1	M1 antagonist -3.8 | M1 antag conf inactive | mGluR4 antag inactive
Cn1cccc1CN1CCN(C(=O)COc2ccccc2)CC1	none
CN(C)c1ccc(N=Cc2c(O)n(CCC3=CCCCC3)c(=O)[nH]c2=O)cc1	M1 ag 7.9 | M1 ag confirm inconclusive | M4 agonist ctr inactive
CCCCCn1c(=O)c(C(=O)Nc2ccncc2)c(O)c2ccccc21	BAP1 block active
COc1ccc(CNCCc2ccc(F)cc2)c(OC)c1C	none (no result: M1 antagonist, JNK3 inh, HER2 expr 66K, M1 ag, HEK293 NFkB inh)
COCCNC(=O)c1c(NC(=O)c2ccco2)n(Cc2ccccc2)c2nc3ccccc3nc12	M1 ag 3.6 | M1 ag confirm inactive | M4 agonist ctr inactive
Nc1c(C(=O)NCCc2ccccc2)c2nc3ccccc3nc2n1CCN1CCOCC1	HER2 expr 66K -5.1
Cc1cc(OCC(=O)OC(C)(C)C)c2c3c(c(=O)oc2c1)CCC3	none
CCN(CC)c1ccc(N=Cc2c(O)n(CCC3=CCCCC3)c(=O)[nH]c2=O)cc1	M1 ag 109 | M1 ag confirm 578 | M4 agonist ctr 627
Cc1ccc(-n2c(O)c(C=Nc3ccccc3N)c(=O)[nH]c2=O)cc1C	none
N=C(N)c1c(O)n(C2CCCCC2)c(=O)n(C2CCCCC2)c1=O	HER2 expr 66K -6.5
c1ccc2c(c1)[nH]c1cnccc12	none (not shown: BAP1 block, HEK293 NFkB inh)
CNc1ccc(C)cc1C(=O)c1cccc(Br)c1	none (no result: M1 antagonist, JNK3 inh, HER2 expr 66K, M1 ag, HEK293 NFkB inh)
COCCn1cc(C(=O)N2CCC3(CC2)OCCO3)c2c3ccccc3n(C)c2c1=O	none
O=C(Cc1ccccc1)N1CCN(C2CCCC2)CC1	none
COc1cc(OC)c(OC)cc1CC1C(=O)N(C)C(=O)N(C)C1=O	none (no result: M1 antagonist, JNK3 inh, HER2 expr 66K, M1 ag, HEK293 NFkB inh)
CCCCCn1c(=O)c(C(=O)NCc2ccncc2)c(O)c2ccccc21	none (not shown: BAP1 block)
C[N+]1(C)C2CCC1CC(OC(=O)C(CO)c1ccccc1)C2 (stereo unspecified)	none (no result: M1 antagonist, JNK3 inh, HER2 expr 66K, M1 ag, HEK293 NFkB inh)
C[C@@]1(CO)[C@H](O)CC[C@@]2(C)[C@H]1CC[C@H]1C[C@@H]3C[C@@]12CC[C@]3(O)CO	HER2 expr 66K -15 (no result: HEK293 NFkB inh)
CCCCCCn1c(=O)c(C(=O)Nc2c(C)n(C)n(-c3ccccc3)c2=O)c(O)c2ccccc21	M1 antagonist -8, BAP1 block active | BAP1 inh confirm inactive | M1 antag conf 167 | mGluR4 antag inactive
O=c1oc2ccccc2c(O)c1C(C[N+](=O)[O-])c1c[nH]c2ccccc12 (stereo unspecified)	none (no result: M1 antagonist, JNK3 inh, HER2 expr 66K, M1 ag, HEK293 NFkB inh)
O=c1[nH]c(=O)n(-c2ccc(F)cc2)c(O)c1C=Nc1ccccc1N1CCCC1	M1 ag 4.2 | M1 ag confirm inactive | M4 agonist ctr inconclusive
COc1cc(CNCCc2ccc(F)cc2)cc(OC)c1OC	none (no result: M1 antagonist, JNK3 inh, HER2 expr 66K, M1 ag, HEK293 NFkB inh)
COc1ccc(C2(CN)CCCCC2)cc1OC	none (no result: M1 antagonist, JNK3 inh, HER2 expr 66K, M1 ag, HEK293 NFkB inh)
